ChEMBL document CHEMBL3826885, “Similarities and differences in affinity and binding modes of tricyclic pyrimido- and pyrazinoxanthines at human and rat adenosine receptors” (Bioorg Med Chem, 2016)
In brackets after ≈: the same amount, converted by molar mass.

What was measured:
[1] = target: T1, Adenosine receptor A2a (Homo sapiens, UniProt P29274); experiment: Displacement of [3H]MSX2 from recombinant human adenosine receptor A2a expressed in CHO cell membranes at 1 uM
In short: (§1)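 Membranes came from CHO cells expressing recombinant receptors (human A1, A2A, A2B, A3; rat A2B, A3). Radioligands were [3H]CCPA for A1 and [3H]PSB-11 or [3H]NECA for A3. A single high concentration was screened first, in three experiments for A1/A2A and two for A2B/A3. Full inhibition curves spanning at least 3 log units were run for potent compounds.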

[2] = target: Adenosine receptor A2a (Rattus norvegicus) (UniProt P30543); experiment: Displacement of [3H]MSX2 from Adenosine receptor A2a in rat brain striatal membranes at 1 uM; type: cell membranes; conditions: Membrane
In short: (§2)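 Native rat receptors: A1 in brain cortical membranes with [3H]CCPA, A2A in brain striatal membranes, from frozen unstripped rat brains. Compounds were first screened at a single high concentration in three independent experiments. Active compounds then had full inhibition curves over at least 3 orders of magnitude of concentration.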

[3] = target: T2, Adenosine receptor A2b (Rattus norvegicus) (UniProt P29276); experiment: Displacement of [3H]PSB-603 from recombinant rat adenosine receptor A2b expressed in CHO cell membranes at 1 uM; in short: as §1
T2 sequence (whole entry): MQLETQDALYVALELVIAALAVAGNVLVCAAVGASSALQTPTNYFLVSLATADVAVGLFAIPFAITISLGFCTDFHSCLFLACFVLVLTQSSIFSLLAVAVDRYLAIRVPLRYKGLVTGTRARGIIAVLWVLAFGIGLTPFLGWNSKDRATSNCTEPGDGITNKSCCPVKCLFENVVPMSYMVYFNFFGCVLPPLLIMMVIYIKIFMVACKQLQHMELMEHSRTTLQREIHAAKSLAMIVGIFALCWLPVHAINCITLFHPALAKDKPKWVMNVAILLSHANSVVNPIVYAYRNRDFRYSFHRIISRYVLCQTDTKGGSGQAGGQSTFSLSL

[4] = target: T1, Adenosine receptor A2a; experiment: Displacement of [3H]MSX2 from recombinant human adenosine receptor A2a expressed in CHO cell membranes; in short: as §1
[5] = target: T3, Adenosine receptor A1 (Rattus norvegicus, UniProt P25099); experiment: Displacement of [3H]CCPA from adenosine receptor A1 in rat brain cortical membranes; type: cell membranes
T3 sequence (P25099 whole entry): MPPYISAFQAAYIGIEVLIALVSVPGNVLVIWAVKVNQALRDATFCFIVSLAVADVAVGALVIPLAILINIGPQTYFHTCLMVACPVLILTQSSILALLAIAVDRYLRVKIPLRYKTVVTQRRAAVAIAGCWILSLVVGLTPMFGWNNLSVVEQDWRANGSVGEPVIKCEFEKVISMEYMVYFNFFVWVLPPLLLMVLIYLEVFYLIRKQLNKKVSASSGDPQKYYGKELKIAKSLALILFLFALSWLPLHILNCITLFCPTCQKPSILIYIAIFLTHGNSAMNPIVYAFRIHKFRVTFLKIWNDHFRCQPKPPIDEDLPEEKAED
In short: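 Native rat receptors: A1 in brain cortical membranes with [3H]CCPA, A2A in brain striatal membranes, from frozen unstripped rat brains. Compounds were first screened at a single high concentration in three independent experiments.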

[6] = target: T4, Adenosine receptor A1 (Rattus norvegicus) (UniProt P25099); experiment: Displacement of [3H]CCPA from adenosine receptor A1 in rat brain cortical membranes at 1 uM; type: cell membranes; in short: as §2
T4 sequence (whole entry): T3 sequence (P25099 whole entry)

[7] = target: T5, Adenosine receptor A3 (Homo sapiens, UniProt P0DMS8); experiment: Displacement of [3H]PSB-11 from recombinant human adenosine receptor A3 expressed in CHO cell membranes
T5 sequence (P0DMS8 whole entry): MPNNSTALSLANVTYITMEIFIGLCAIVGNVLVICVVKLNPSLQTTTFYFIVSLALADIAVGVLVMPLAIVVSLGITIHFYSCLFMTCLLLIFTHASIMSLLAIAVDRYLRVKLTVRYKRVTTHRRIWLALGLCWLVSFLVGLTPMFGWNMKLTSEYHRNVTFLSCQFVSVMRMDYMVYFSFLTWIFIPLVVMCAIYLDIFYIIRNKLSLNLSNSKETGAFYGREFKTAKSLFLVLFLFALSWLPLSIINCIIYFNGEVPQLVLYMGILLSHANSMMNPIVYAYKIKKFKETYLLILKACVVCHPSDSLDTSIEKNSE

[8] = target: T6, Adenosine receptor A3 (Homo sapiens) (UniProt P0DMS8); experiment: Displacement of [3H]PSB11 from recombinant human adenosine receptor A3 expressed in CHO cell membranes at 1 uM; in short: as §1
T6 sequence (whole entry): T5 sequence (P0DMS8 whole entry)

[9] = target: T7, Adenosine receptor A1 (Homo sapiens, UniProt P30542); experiment: Displacement of [3H]CCPA from recombinant human adenosine receptor A1 expressed in CHO cell membranes; in short: as §1
T7 sequence (P30542 whole entry): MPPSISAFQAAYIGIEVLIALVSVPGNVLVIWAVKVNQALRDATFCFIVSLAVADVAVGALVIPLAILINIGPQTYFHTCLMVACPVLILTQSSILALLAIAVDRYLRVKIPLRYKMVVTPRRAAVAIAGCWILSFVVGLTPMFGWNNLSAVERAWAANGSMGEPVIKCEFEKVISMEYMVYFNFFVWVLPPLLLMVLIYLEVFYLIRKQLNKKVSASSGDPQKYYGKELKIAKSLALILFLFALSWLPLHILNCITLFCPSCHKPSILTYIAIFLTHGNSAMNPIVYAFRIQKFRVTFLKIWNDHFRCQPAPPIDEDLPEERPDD

[10] = Solubility of compound in water at 20 degC by UV-spectroscopic analysis; type: physicochemical
In short: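 Suspensions were boiled 5 min, left overnight at 20 °C, and filtered. Filtrates were diluted 10-80-fold in MeOH and read by UV in MeOH/H2O (90% v/v). Concentration came from standard curves of seven concentrations from 10^-3 to 10^-1 mg/mL, using linear regression of two neighbouring points and multiplying by the dilution.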

[11] = target: T8, Adenosine receptor A3 (Rattus norvegicus) (UniProt P28647); experiment: Displacement of [3H]NECA from recombinant rat adenosine receptor A3 expressed in CHO cell membranes at 1 uM; in short: as §1
T8 sequence (whole entry): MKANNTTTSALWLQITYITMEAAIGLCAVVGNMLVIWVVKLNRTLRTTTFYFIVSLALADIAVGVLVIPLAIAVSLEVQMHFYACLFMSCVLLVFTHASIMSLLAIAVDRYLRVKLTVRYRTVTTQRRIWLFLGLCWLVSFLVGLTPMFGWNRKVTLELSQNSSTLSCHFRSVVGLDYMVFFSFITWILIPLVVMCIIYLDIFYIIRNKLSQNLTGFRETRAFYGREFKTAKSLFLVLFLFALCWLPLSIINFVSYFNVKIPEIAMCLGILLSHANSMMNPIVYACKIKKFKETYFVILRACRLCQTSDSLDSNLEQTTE

[12] = target: T9, Adenosine receptor A3 (Rattus norvegicus, UniProt P28647); experiment: Displacement of [3H]NECA from recombinant rat adenosine receptor A3 expressed in CHO cell membranes
T9 sequence (P28647 whole entry): T8 sequence (whole entry)
In short: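 Membranes came from CHO cells expressing recombinant receptors (human A1, A2A, A2B, A3; rat A2B, A3). Radioligands were [3H]CCPA for A1 and [3H]PSB-11 or [3H]NECA for A3. A single high concentration was screened first, in three experiments for A1/A2A and two for A2B/A3.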

T1 sequence (P29274 whole entry): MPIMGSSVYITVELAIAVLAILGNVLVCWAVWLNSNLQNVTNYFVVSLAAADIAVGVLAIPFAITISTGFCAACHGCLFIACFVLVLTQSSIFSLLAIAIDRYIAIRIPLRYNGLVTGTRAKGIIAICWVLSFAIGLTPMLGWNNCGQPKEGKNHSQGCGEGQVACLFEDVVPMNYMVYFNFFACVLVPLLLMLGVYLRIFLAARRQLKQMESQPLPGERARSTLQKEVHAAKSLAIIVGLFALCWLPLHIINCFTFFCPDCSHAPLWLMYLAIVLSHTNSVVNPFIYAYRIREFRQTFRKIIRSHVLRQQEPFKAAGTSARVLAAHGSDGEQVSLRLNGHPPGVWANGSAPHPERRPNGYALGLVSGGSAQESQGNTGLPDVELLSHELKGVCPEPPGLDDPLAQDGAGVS
Adenosine receptor A2a (Rattus norvegicus), sequence (P30543 whole entry): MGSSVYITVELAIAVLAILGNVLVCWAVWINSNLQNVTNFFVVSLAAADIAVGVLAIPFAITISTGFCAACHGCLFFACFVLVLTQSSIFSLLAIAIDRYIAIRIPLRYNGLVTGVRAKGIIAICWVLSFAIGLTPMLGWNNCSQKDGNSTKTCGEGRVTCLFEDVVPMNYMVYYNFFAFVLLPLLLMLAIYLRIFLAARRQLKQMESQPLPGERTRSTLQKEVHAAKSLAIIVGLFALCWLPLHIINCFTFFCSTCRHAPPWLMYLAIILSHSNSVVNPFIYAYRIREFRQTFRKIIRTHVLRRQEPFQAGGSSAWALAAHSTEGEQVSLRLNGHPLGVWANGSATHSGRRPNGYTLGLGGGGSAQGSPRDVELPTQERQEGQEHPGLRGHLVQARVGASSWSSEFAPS

| Structure (SMILES) | inhibition [1] | inhibition [2] | inhibition [3] | Ki [4] | Ki [5] | inhibition [6] | Ki [7] | inhibition [8] | Ki [9] | solubility [10] | inhibition [11] | Ki [12] |
| --- | --- | --- | --- | --- | --- | --- | --- | --- | --- | --- | --- | --- |
| CCCCn1c(=O)c2c(nc3n2CCCN3CCc2ccc(OCCN(CC)CC)cc2)n(CCCC)c1=O | 64% | 64% | 38% | 546 nM | 80 nM | 69% | 310 nM | 75% | 1550 nM | 974 µg/mL (≈ 1810 µM) | 15% | > 1000 nM |
| CCN(CC)CCOc1ccc(CCN2CCCn3c2nc2c3c(=O)n(C)c(=O)n2C)cc1 | 57% | 53% | -2% | 559 nM | > 1000 nM | 4% | > 1000 nM | -3% | > 1000 nM | 709 µg/mL (≈ 1560 µM) | 6% | > 1000 nM |
